Consider one molecule from paper PMC12096016 (Protein Science : A Publication of the Protein Society, 2025).

In experiment [1] the target is T1, wild‐type EntB isochorismatase (Escherichia coli, UniProt P0ADI4).
T1 sequence (P0ADI4 1-285): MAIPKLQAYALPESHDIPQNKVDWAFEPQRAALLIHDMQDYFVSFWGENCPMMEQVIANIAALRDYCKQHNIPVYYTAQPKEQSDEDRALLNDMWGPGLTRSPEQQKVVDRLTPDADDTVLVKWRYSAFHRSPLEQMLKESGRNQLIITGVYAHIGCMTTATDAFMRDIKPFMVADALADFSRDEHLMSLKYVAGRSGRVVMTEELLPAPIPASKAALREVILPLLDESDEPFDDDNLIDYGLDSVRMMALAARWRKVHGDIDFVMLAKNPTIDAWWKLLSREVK
In words: EntB‐LDH coupled isochorismatase activity assay, wild-type EntB. The following applies: for Isochorismate apparent K m / V max: 0.1 μM EntB. The format is biochemical. The method, boiled down: (§1)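 His-tagged EntB (pCA24N, E. coli AG-1, IMAC-purified) at 0.10 μM was preincubated 10 min at RT with 1.50 unit/mL LDH and 350 μM NADH in 50 mM HEPES pH 8.0, 150 mM NaCl, 1 mM TCEP. Substrate was a ~3:2 chorismate:isochorismate mix made with EntC and 5 mM MgCl2 on ice for 20 min, then filtered. It was added at 6.2–73.9 μM, and OD340 loss was followed at 21°C. Test compound was at 0, 100, 250 or 400 μM. Km and Vmax came from Michaelis–Menten fits, and Ki from an Eadie–Hofstee slope replot.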

In experiment [2] the target is T2, EntB R196A isochorismatase (Escherichia coli, UniProt P0ADI4, R196A).
T2 sequence (P0ADI4 1-285 R196A): T1 sequence (P0ADI4 1-285) with R196A
Put plainly: EntB‐LDH coupled isochorismatase activity assay, EntB R196A. The format is biochemical. In a few lines: as §1

For experiment [3], the system named is EntB. The following applies: compared with 2,5‐DHB and 3,5‐DHB; ref Khalil & Pawelek, 2009; cited from earlier work.
The target in experiment [4] is T3, EntB variant R196A (Escherichia coli, UniProt P0ADI4, R196A).
T3 sequence (P0ADI4 1-285 R196A): T1 sequence (P0ADI4 1-285) with R196A
In words: Fluorescence anisotropy binding assay, EntB R196A. The following applies: EntB R196A titrated into 2.00 μM 2,3‐DHB; apparent K D not determinable (no saturation). Background: Fluorescence polarisation rises when a labelled molecule tumbles more slowly, as on binding a larger partner.

Experiment [5] has as its target T4, apo‐EntB (wild‐type EntB) (Escherichia coli, UniProt P0ADI4).
T4 sequence (P0ADI4 1-285): T1 sequence (P0ADI4 1-285)
In words: Fluorescence anisotropy binding assay, wild-type EntB. The method, boiled down: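 The test compound was held at 2 μM and purified protein was titrated in. Buffer was 50 mM HEPES pH 8.0, 150 mM NaCl, 1 mM TCEP, with 10 min preincubation at RT. Anisotropy was read at 21°C (ex 315 nm, em 437 nm, 10 nm slits), G-factor corrected, in triplicate. Apparent KD came from a one-site total-binding fit.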

In experiment [6] the target is T5, EntB‐driven EntC reaction (Escherichia coli, UniProt P0ADI4).
T5 sequence (P0ADI4 1-285): T1 sequence (P0ADI4 1-285)
Put plainly: Isothermal titration microcalorimetry of the EntC–EntB coupled reaction. The format is biochemical. The conditions noted are these: 313 nM EntC, 1293 nM EntB, 0, 250, 500 μM DHB, 30°C. In a few lines:
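The sample cell held 313 nM EntC with or without EntB (162–2587 nM). Two injections of 79 μM chorismate were given 10 min apart, stirring at 300 RPM. Integrated heats were corrected for buffer injection and chorismate dilution heats.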
Background: Isothermal titration calorimetry measures the heat released or taken up as one component is titrated into another.

Substitutions are numbered along the chain they refer to. “Also recorded” adds a separate entry of the source.

Regarding `O=C(O)c1cccc(O)c1O` [2,3‐DHB, 2,3‐dihydroxybenzoic acid], the values for the IC50 in experiment [1] and in experiment [2] were 360 µM and 692 µM, respectively. Besides, the “Isochorismate apparent K m” value in experiment [1] (100 μM 2,3‐DHB) is 16.24 ± 1.57 µM; in experiment [1] (250 μM 2,3‐DHB), 22.12 ± 3.25 µM; in experiment [1] (400 μM 2,3‐DHB), 32.55 ± 0.23 µM. In addition, the figures for the V max in experiment [1] (100 μM 2,3‐DHB), in experiment [1] (250 μM 2,3‐DHB) and in experiment [1] (400 μM 2,3‐DHB) were 5.25 ± 0.17 µM/min, 4.99 ± 0.52 µM/min and 5.33 ± 0.05 µM/min, respectively. Also, in experiment [1] (Eadie–Hofstee plot, linear fits converge at the ordinate), the mode of inhibition entry is on record as “competitive inhibition”. Further, the “quenching of EntB intrinsic fluorescence” value in experiment [3] is “able to specifically quench EntB fluorescence; also recorded: most strongly quenched”. In addition, in experiment [4], the “affinity relative to wild‐type EntB” value was “much lower affinity than wild‐type EntB”. Binding in experiment [5] was put at a Kd of 8.95 µM. Moreover, in experiment [6], the “effect on heat evolution (integrated reaction heats)” value is reported as “suppression of integrated reaction heats; also recorded: heat evolution decreased in a DHB‐dependent manner”.
